Experimental data reported in ChEMBL document CHEMBL3085623, “Oridonin ring A-based diverse constructions of enone functionality: identification of novel dienone analogues effective for highly aggressive breast cancer by inducing apoptosis” (J Med Chem, 2013).
Each block holds one compound with its values, some of them ahead of it. Active and inactive are the calls of the source. The rule behind the calls is not given here.

Assays:
[1] = cells; conditions: Homo sapiens, NCI/ADR-RES, 48 h
[2] = system: HMEC; assay: Growth inhibition of human HMEC cells after 24 hrs
[3] = system: MDA-MB-231; assay: Induction of apoptosis in human MDA-MB-231 cells assessed as downregulation of p65 NF-kappaB level at 2.5 to 10 uM after 48 hrs by Western blot analysis; assay type: functional, cell-based
Method in brief: (§1)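 MDA-MB-231 cells treated 48 h with DMSO or compound. Lysates quantified by Bradford; 30 μg protein run on SDS-PAGE and transferred to PVDF. Blocked in 5% milk, then probed overnight: anti-Bcl-2 1:200, Bax 1:1000, PARP 1:10000, NF-κB p65 1:2000, caspase-3 1:1000, β-actin 1:20000. ECL detection.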

[4] = system: MDA-MB-231; assay: Induction of apoptosis in human MDA-MB-231 cells assessed as live cells at 5 uM after 24 hrs using FITC-annexin V and propidium iodide staining by flow cytometry (reference value: 83.45 to 89.30 %); assay type: functional
[5] = system: MCF7; assay: Antiproliferative activity against human MCF7 cells after 48 hrs by MTT assay; assay type: functional, cell-based; conditions: MCF7, 48 h
Method in brief: (§2)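 Seeded at 1 × 10^4 cells/well, then exposed to DMSO or compound at 0.01, 0.1, 1, 5, 10 and 100 μM for 48 h. MTT (5 mg/mL in PBS) added for a further 4 h, formazan dissolved in DMSO, OD read at 550 nm. Quadruplicate wells per concentration. IC50 from curve fitting; mean ± SE of three independent experiments.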

[6] = system: MDA-MB-231; assay: Induction of apoptosis in human MDA-MB-231 cells assessed as caspase3 activation after 48 hrs by Western blot analysis; assay type: functional, cell-based
Method in brief: as §1

[7] = system: MDA-MB-231; assay: Induction of apoptosis in human MDA-MB-231 cells assessed as live cells at 10 uM after 24 hrs using FITC-annexin V and propidium iodide staining by flow cytometry (reference value: 83.45 to 89.30 %); assay type: functional
[8] = system: MDA-MB-231; assay: Induction of apoptosis in human MDA-MB-231 cells assessed as dead cells at 5 uM after 24 hrs using FITC-annexin V and propidium iodide staining by flow cytometry (reference value: 0.3 to 1.00 %); assay type: functional
[9] = system: MDA-MB-231; assay: Induction of apoptosis in human MDA-MB-231 cells assessed as downregulation of Bcl2 level at 2.5 to 10 uM after 48 hrs by Western blot analysis; assay type: functional, cell-based
Method in brief: as §1

[10] = system: MDA-MB-231; assay: Induction of apoptosis in human MDA-MB-231 cells assessed as dead cells at 10 uM after 24 hrs using FITC-annexin V and propidium iodide staining by flow cytometry (reference value: 0.3 to 1.00 %); assay type: functional
[11] = system: MDA-MB-231; assay: Induction of apoptosis in human MDA-MB-231 cells assessed as late apoptotic cells at 1 uM after 24 hrs using FITC-annexin V and propidium iodide staining by flow cytometry (reference value: 5.5 to 11.0 %); assay type: functional
[12] = system: Mus musculus; assay: Toxicity in human MDA-MB-231 cells xenografted nude mouse assessed as change body weight at 5 mg/kg, ip administered 5 days per week for 10 days; assay type: organism-based; set-up: dose 5 mg/kg, route intraperitoneal; conditions: in vivo
Method in brief: (§3)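 Female nude mice, 4–6 weeks old, kept in a barrier unit on a 12 h light-dark cycle. Each mouse received 2.5 × 10^6 freshly harvested MDA-MB-231 cells in 100 μL PBS into the 3rd mammary fat pad. Mice were randomized into 3 groups. Once tumors reached 200 mm3, dosing was 5 mg/kg ip, 5 days/week for 10 days, in 50% DMSO/50% PEG. Tumor volume (0.5 × L × W2) and body weight were measured daily. One-way ANOVA.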

[13] = system: MDA-MB-231; assay: Antitumor activity against human MDA-MB-231 cells xenografted in nude mouse assessed as inhibition of tumor growth at 5 mg/kg, ip administered 5 days per week for 10 days; assay type: functional, organism-based; set-up: dose 5 mg/kg
Method in brief: as §3

[14] = system: MDA-MB-231; assay: Induction of apoptosis in human MDA-MB-231 cells assessed as late apoptotic cells at 10 uM after 24 hrs using FITC-annexin V and propidium iodide staining by flow cytometry (reference value: 5.5 to 11.0 %); assay type: functional
[15] = system: MDA-MB-231; assay: Induction of apoptosis in human MDA-MB-231 cells assessed as PARP cleavage after 48 hrs by Western blot analysis; assay type: functional, cell-based
Method in brief: as §1

[16] = system: MDA-MB-231; assay: Induction of apoptosis in human MDA-MB-231 cells assessed as dead cells at 1 uM after 24 hrs using FITC-annexin V and propidium iodide staining by flow cytometry (reference value: 0.3 to 1.00 %); assay type: functional
[17] = system: MDA-MB-231; assay: Antiproliferative activity against human MDA-MB-231 cells after 48 hrs by MTT assay; assay type: functional, cell-based; conditions: MDA-MB-231, 48 h
Method in brief: as §2

[18] = system: MDA-MB-231; assay: Induction of apoptosis in human MDA-MB-231 cells assessed as late apoptotic cells at 5 uM after 24 hrs using FITC-annexin V and propidium iodide staining by flow cytometry (reference value: 5.5 to 11.0 %); assay type: functional
[19] = system: MDA-MB-231; assay: Induction of apoptosis in human MDA-MB-231 cells assessed as early apoptotic cells at 5 uM after 24 hrs using FITC-annexin V and propidium iodide staining by flow cytometry (reference value: 4.55 to 4.85 %); assay type: functional
[20] = system: MDA-MB-231; assay: Induction of apoptosis in human MDA-MB-231 cells after 24 hrs using FITC-annexin V and propidium iodide staining by flow cytometry; assay type: functional, cell-based
[21] = system: MDA-MB-231; assay: Induction of apoptosis in human MDA-MB-231 cells assessed as live cells at 1 uM after 24 hrs using FITC-annexin V and propidium iodide staining by flow cytometry (reference value: 83.45 to 89.30 %); assay type: functional
[22] = system: MDA-MB-231; assay: Induction of apoptosis in human MDA-MB-231 cells assessed as early apoptotic cells at 1 uM after 24 hrs using FITC-annexin V and propidium iodide staining by flow cytometry (reference value: 4.55 to 4.85 %); assay type: functional
[23] = system: MDA-MB-231; assay: Inhibition of colony formation of human MDA-MB-231 cells at 0.625 to 10 uM after 2 weeks by crystal violet staining-based GelCount method; assay type: functional, cell-based
Method in brief: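 MDA-MB-231 cells seeded at 800/well and left 24 h. Then treated with 0.625–10 μM compound or DMSO, medium with compound renewed every 72 h for two weeks. Stained with 0.01% crystal violet for 10 min after PBS washes. Whole-well density quantified on GelCount. Triplicate; SD; one-way ANOVA.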

[24] = system: MDA-MB-231; assay: Induction of apoptosis in human MDA-MB-231 cells assessed as early apoptotic cells at 10 uM after 24 hrs using FITC-annexin V and propidium iodide staining by flow cytometry (reference value: 4.55 to 4.85 %); assay type: functional
[25] = system: MDA-MB-231; assay: Induction of apoptosis in human MDA-MB-231 cells assessed as upregulation of Bax level at 2.5 to 10 uM after 48 hrs by Western blot analysis; assay type: functional, cell-based
Method in brief: as §1

SMILES: C=C1C(=O)[C@@]23[C@@H]4OC(C)(C)O[C@]25OC[C@]2(C=CC(=O)C(C)(C)[C@H]2[C@@H]5O)[C@@H]3CC[C@@H]14
IC50 [1]: 6.02 µM
IC50 [2]: 10.2 µM
Activity [3]: Active
Activity [4]: 73%
IC50 [5]: 0.98 µM
Activity [6]: Dose-dependent effect
Activity [7]: 52.3%
Activity [8]: 0.3%
Activity [9]: Active
Activity [10]: 0.3%
Activity [11]: 11.35%
Activity [12]: Non-toxic
TGI [13]: Active
Activity [14]: 39.1%
Activity [15]: Dose-dependent effect
Activity [16]: 0.55%
IC50 [17]: 5.6 µM
Activity [18]: 16.55%
Activity [19]: 10.15%
Activity [20]: Dose-dependent effect
Activity [21]: 83.05%
Activity [22]: 5.05%
inhibition [23]: Active
Activity [24]: 8.3%
Activity [25]: Active

SMILES: C=C1C(=O)[C@@]23C(=O)[C@@H](O)[C@@H]4C(C)(C)[C@@H]5OC[C@]4(C(=O)/C5=C\O)[C@@H]2CC[C@@H]1[C@H]3O
IC50 [5]: > 30 µM
IC50 [17]: > 30 µM

IC50 [1]: 5.82 µM
IC50 [5]: 1.31 µM
IC50 [17]: 2.23 µM
SMILES: C=C1C(=O)[C@]23[C@H](O)[C@H]1CC[C@H]2[C@@]12CO[C@]3(O)[C@@H](O)[C@@H]1C(C)(C)C=CC2=O
IC50 [2]: 4.95 µM

SMILES: C=C1C(=O)[C@@]23[C@@H]4OC(C)(C)O[C@]25OC[C@]2(C(=O)C(C=O)=CC(C)(C)[C@H]2[C@@H]5O)[C@@H]3CC[C@@H]14
IC50 [1]: 6.55 µM
IC50 [2]: 4.51 µM
Activity [3]: Active
Activity [4]: 69.55%
IC50 [5]: 1.28 µM
Activity [6]: Dose-dependent effect
Activity [7]: 52.25%
Activity [8]: 0.25%
Activity [9]: Active
Activity [10]: 0.45%
Activity [11]: 11.7%
Activity [14]: 36.1%
Activity [15]: Dose-dependent effect
Activity [16]: 0.2%
IC50 [17]: 3.46 µM
Activity [18]: 19.25%
Activity [19]: 10.95%
Activity [20]: Dose-dependent effect
Activity [21]: 84.95%
Activity [22]: 3.15%
inhibition [23]: Active
Activity [24]: 11.2%
Activity [25]: Active
